Test results reported in publication PMC6995037 (Biochemistry, 2015).
“Also recorded” adds a separate entry of the source. Read-outs that look alike come from different tables or passages of the source. No end group written: not given here.

B1: ASCIZ: transcription factor ASCIZ with 17 motifs (protein, UniProt O43313 1-823, looked up)
ATM interactor: MAASEAAAAAGSAALAAGARAVPAATTGAAAAASGPWVPPGPRLRGSRPRPAGATQQPAVPAPPAGELIQPSVSELSRAVRTNILCTVRGCGKILPNSPALNMHLVKSHRLQDGIVNPTIRKDLKTGPKFYCCPIEGCPRGPERPFSQFSLVKQHFMKMHAEKKHKCSKCSNSYGTEWDLKRHAEDCGKTFRCTCGCPYASRTALQSHIYRTGHEIPAEHRDPPSKKRKMENCAQNQKLSNKTIESLNNQPIPRPDTQELEASEIKLEPSFEDSCGSNTDKQTLTTPPRYPQKLLLPKPKVALVKLPVMQFSVMPVFVPTADSSAQPVVLGVDQGSATGAVHLMPLSVGTLILGLDSEACSLKESLPLFKIANPIAGEPISTGVQVNFGKSPSNPLQELGNTCQKNSISSINVQTDLSYASQNFIPSAQWATADSSVSSCSQTDLSFDSQVSLPISVHTQTFLPSSKVTSSIAAQTDAFMDTCFQSGGVSRETQTSGIESPTDDHVQMDQAGMCGDIFESVHSSYNVATGNIISNSLVAETVTHSLLPQNEPKTLNQDIEKSAPIINFSAQNSMLPSQNMTDNQTQTIDLLSDLENILSSNLPAQTLDHRSLLSDTNPGPDTQLPSGPAQNPGIDFDIEEFFSASNIQTQTEESELSTMTTEPVLESLDIETQTDFLLADTSAQSYGCRGNSNFLGLEMFDTQTQTDLNFFLDSSPHLPLGSILKHSSFSVSTDSSDTETQTEGVSTAKNIPALESKVQLNSTETQTMSSGFETLGSLFFTSNETQTAMDDFLLADLAWNTMESQFSSVETQTSAEPHTVSNF
B2: Chica_(410–478) (domain or fragment, human, UniProt Q9H4H8 410-478, looked up)
chain: QTSITTACAGTQTAVITRIASSQTTIWSRSTTTQTDMDENILFPRGTQSTEGSPVSKMSVSRSSSLKSS
B3: LC8 (natural protein)
chain: MSDRKAVIKNADMSEEMQQDAVDCATQALEKYNIEKDIAAYIKKEFDKKYNPTWHCIVGRNFGSYVTHETRHFIYFYLGQVAILLFKSG

Experiments:
LC8 [1] = biological target: T1, LC8 (Drosophila melanogaster, UniProt Q24117); assay: Isothermal titration calorimetry of LC8 binding to Chica motif peptides; settings: for relative affinity, in words: comparison between Chica motif peptides; for fold weaker affinity than QT1p: relative to QT1p (Kd 0.4 μM)
Summary of the method: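 Synthetic peptides of Chica motifs, with added non-native N-terminal residues for solubility and A280 quantitation, at 280–300 μM final in 50 mM sodium phosphate, 50 mM NaCl, 0.5 mM sodium azide, pH 7.5. Titrated into 30–35 μM LC8 in the cell at 25 °C. Peak areas were fitted to a single-site model for N, Kd, ΔH and ΔS. Values are the average of three independent experiments.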

LC8 [2] = biological target: T1, LC8; settings: read-out: binding affinity; Pak1; cited from earlier work
LC8 [3] = biological target: B3; assay: ITC
LC8 [4] = biological target: T1, LC8; settings: of 17 motifs; cited from earlier work
LC8 [5] = biological target: B3; assay: ITC; remark: listed apart in the source
Chica_(410–478) = biological target: B2; assay: ITC

Molecule: SYSVSEVGTQTSI [QT2p]
- relative affinity, in words (LC8 [1]; ITC, listed as QT2): bind LC8 with a similar affinity
- fold weaker affinity than QT1p (LC8 [1]): over 10 fold

Molecule: SYWSRSTTTQTDM [QT4p]
- relative affinity, in words (LC8 [1]; ITC): bind LC8 with a similar affinity
- fold weaker affinity than QT1p (LC8 [1]): over 10 fold

Molecule: SYTTACAGTQTAV [QT3p]
- binding to LC8, in words (LC8 [1]; ITC, 25 °C, pH 7.5): too weak to be measured accurately by ITC; also recorded: immeasurably weak

Molecule: Pak1: LC8 recognition motif of Pak1 (TPTRDVATSP)
- Kd (LC8 [2]): 42.7 µM

Molecule: SYWSRSTTTQTDM [QT4p]
- Kd (LC8 [3]): 5.2 ± 0.1 µM
- dH (LC8 [3]): -34.3 ± 0.418 kJ/mol
- stoichiometry N (LC8 [3]): 1

Molecule: SYSVSEVGTQTSI [QT2p]
- Kd (LC8 [3]): 6.3 ± 0.4 µM
- dH (LC8 [3]): -35.6 ± 4.6 kJ/mol
- stoichiometry N (LC8 [3]): 1

Molecule: B1
- number of motifs that bind LC8 (LC8 [4]): 11

Molecule: B2
- Kd (LC8 [5]): 0.4 ± 0.1 µM

Molecule: B3
- dH (Chica_(410–478)): -31.8 ± 0.837 kJ/mol
- stoichiometry N (Chica_(410–478)): 3

Molecule: SYRKAIDAATQTEE [QT1p]
- dH (LC8 [3]): -28.5 ± 0.837 kJ/mol
- stoichiometry N (LC8 [3]): 1
